For 13 compounds, LC99 and IC50 results are on record in ChEMBL document CHEMBL1128741, “Synthesis and biological evaluation of 5-fluoro-2'-deoxyuridine phosphoramidate analogs” (J Med Chem, 1995).

Molecules are shown by their SMILES.

For one data set, the system named is B16. Nature of the data set: In vitro cytotoxicity (LC99) was measured against B16 Melanoma cells. The class given is cell-based. Particulars: mouse. The procedure, abridged:
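B16 melanoma cells in exponential growth, (2–3) × 10⁶ in 10 mL serum-free MEM, exposed to drug for 2 h, then washed and resuspended in MEM + 10% FBS. Plated at 50–50 000 cells/plate, grown 8 d at 37 °C. Colonies stained with crystal violet and counted. LC99 (2-log drop in colony formation) taken from log-linear part of log surviving fraction vs concentration.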

Data set [1] deals with L1210. Nature of the data set: In vitro growth inhibition of L1210 cells 2 hours after administration of compound. The class given is functional, cell-based. The conditions noted are these: Mus musculus, L1210, 2 h. The procedure, abridged:
(§1)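 Exponentially growing L1210 cells at (3–6) × 10⁴/mL in Fischer's medium with 10% horse serum, glutamine and antibiotic-antimycotic. Drug exposure lasted the stated time (2, 8, 24 or 48 h). Cells were then spun down and resuspended in drug-free medium. Coulter counts were taken 48 h after the start of treatment and expressed as percent of control. IC50 is given in μM.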

The subject of data set [2] is L1210. The data set can be described thus: In vitro growth inhibition of L1210 cells 24 hours after administration of compound. Type of data set: functional, cell-based. The conditions noted are these: Mus musculus, L1210, 24 h. The procedure, abridged: as §1
For data set [3], the system named is L1210. The data set can be described thus: In vitro growth inhibition of L1210 cells 48 hours after administration of compound. The class given is functional, cell-based. Particulars: Mus musculus, L1210, 48 h. The procedure, abridged:
as §1

Data set [4] has as its system L1210. Nature of the data set: In vitro growth inhibition of L1210 cells 8 hours after administration of compound. The conditions noted are these: Mus musculus, L1210, 8 h. Type of data set: functional, cell-based. The procedure, abridged: as §1

Regarding `Cc1cn([C@H]2C[C@H](O)[C@@H](COP(=O)(OCCC3NC(C)(C)CC(C)O3)N(CCBr)CCBr)O2)c(=O)[nH]c1=O` (stereo partly specified), the LC99 with B16 worked out at 120 µM.
As a reminder, the IC50 is the concentration needed to halve the response being measured. As to `CC1CC(C)(C)NC(CCOP(=O)(OC[C@H]2O[C@@H](n3cc(F)c(=O)[nH]c3=O)C[C@@H]2O)N2CCOCC2)O1` (stereo partly specified), the IC50 in the data set on L1210 [1] came out at 15000 nM; in the data set with L1210 [2] it was 900 nM; in the data set with L1210 [3], 150 nM; in the data set on L1210 [4], 5000 nM.
`Cc1ccc(S(=O)(=O)OCCN(C)P(=O)(OCCC2NC(C)(C)CC(C)O2)OC[C@H]2O[C@@H](n3cc(F)c(=O)[nH]c3=O)C[C@@H]2O)cc1` (stereo partly specified) displayed an LC99 with B16 of 141 µM. Further, the IC50 was 160 nM in the data set with L1210 [1], 19 nM in the data set with L1210 [2], 2.5 nM in the data set on L1210 [3] and 60 nM in the data set on L1210 [4].
In turn, `O=c1[nH]cc(F)c(=O)[nH]1` [FLUOROURACIL] returned an LC99 in the data set on B16 greater than 2000 µM. The 50% inhibitory concentration (IC50) with L1210 [1] was 2200 nM; with L1210 [2], 220 nM; in the data set with L1210 [3] it was 120 nM; in the data set with L1210 [4], 630 nM.
In turn, `CC1CC(C)(C)NC(CCOP(=O)(OC[C@H]2O[C@@H](n3ccc(=O)[nH]c3=O)C[C@@H]2O)N(CCBr)CCBr)O1` (stereo partly specified) had an LC99 with B16 of 155 µM.
In the data set on B16, `CC1CC(C)(C)NC(CCOP(=O)(OC[C@H]2O[C@@H](n3cc(F)c(=O)[nH]c3=O)C[C@@H]2O)N(C)CCBr)O1` (stereo partly specified) displayed an LC99 of 101 µM. For the same compound, the IC50 in the data set with L1210 [1] was 120 nM; in the data set on L1210 [2], 18 nM; in the data set with L1210 [3] it was 2.5 nM; in the data set with L1210 [4], 50 nM.
`CC1CC(C)(C)NC(CCOP(=O)(OC[C@H]2O[C@@H](n3cc(F)c(=O)[nH]c3=O)C[C@@H]2O)N2CCCCC2)O1` (stereo partly specified) displayed an LC99 with B16 of 650 µM. In addition, the 50% inhibitory concentration (IC50) in the data set on L1210 [1] came to 750 nM; in the data set on L1210 [2], 24 nM; with L1210 [3], 8 nM; in the data set with L1210 [4], 260 nM.
As to `CC1CC(C)(C)NC(CCOP(=O)(OC[C@H]2O[C@@H](n3cc(F)c(=O)[nH]c3=O)C[C@@H]2O)N(C)CCCl)O1` (stereo partly specified), in the data set on B16, the LC99 amounted to 375 µM. The concentration for half-maximal inhibition (IC50) in the data set on L1210 [1] was 300 nM; in the data set with L1210 [2], 25 nM; in the data set on L1210 [3], 3.5 nM; with L1210 [4], 160 nM.
Regarding `CC1CC(C)(C)NC(CCOP(=O)(OC[C@H]2O[C@@H](n3ccc(=O)[nH]c3=O)C[C@@H]2O)N(C)CCCl)O1` (stereo partly specified), the IC50 in the data set on L1210 [1] was determined as 40000 nM; in the data set with L1210 [2] it was 6000 nM; with L1210 [3], 550 nM; in the data set on L1210 [4] it was 16500 nM.
`CC1CC(C)(C)NC(CCOP(=O)(OC[C@H]2O[C@@H](n3ccc(=O)[nH]c3=O)C[C@@H]2O)N(C)CCBr)O1` (stereo partly specified) yielded an LC99 in the data set with B16 of 319 µM. The half-maximal inhibitory concentration (IC50) in the data set with L1210 [1] is 20000 nM; in the data set on L1210 [2] it was 1300 nM; in the data set on L1210 [3], 430 nM; with L1210 [4], 8200 nM.
The compound `Cc1cn([C@H]2C[C@H](O)[C@@H](COP(=O)(OCCC3NC(C)(C)CC(C)O3)N(C)CCBr)O2)c(=O)[nH]c1=O` (stereo partly specified) yielded an LC99 in the data set on B16 of 165 µM. Moreover, the half-maximal inhibitory concentration (IC50) with L1210 [1] was 13000 nM; in the data set with L1210 [2], 7000 nM; in the data set on L1210 [3], 590 nM; in the data set on L1210 [4] it was 10500 nM.
For the compound `CC1CC(C)(C)NC(CCOP(=O)(OC[C@H]2O[C@@H](n3cc(F)c(=O)[nH]c3=O)C[C@@H]2O)N(CCBr)CCBr)O1` (stereo partly specified), the LC99 in the data set with B16 was 100 µM.
Turning to `CC1CC(C)(C)NC(CCOP(=O)(OC[C@H]2O[C@@H](n3cc(F)c(=O)[nH]c3=O)C[C@@H]2O)N(C)CCI)O1` (stereo partly specified), in the data set on B16, the LC99 came out at 95 µM. Also, the half-inhibitory concentration (IC50) in the data set with L1210 [1] came to 190 nM; in the data set with L1210 [2], 6 nM; in the data set with L1210 [3], 2 nM; with L1210 [4], 75 nM.
